Results on seven molecules are retold here after ChEMBL document CHEMBL3272302, “Synthesis and evaluation of alpha-hydroxythiol esters as antitumor agents and glyoxalase I inhibitors” (J Med Chem, 1977).

The subject of data set [1] is L1210. Nature of the data set: Antitumor activity against mouse L1210 cells allografted in BDF1 mouse assessed as increase in host survival days at 100 mg/kg, ip administered on day 2 and 6 relative to control. The conditions noted are these: route intraperitoneal. Type of data set: functional. The method, boiled down: (§1)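 L1210 lymphoid leukemia cells were implanted ip in BDF1 mice on day 0. Compounds were given ip as suspensions in saline, saline with Tween 80, or Klucel (hydroxypropylcellulose). Injections were repeated every fourth day at the same dose. Groups had three or six mice, and controls received vehicle only. The read-out was mean survival time in days for treated and control animals.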

For data set [2], the target named is Lactoylglutathione lyase (Saccharomyces cerevisiae). Nature of the data set: Inhibition of yeast glyoxalase-1 using methylglyoxal and glutathione as substrate. The conditions noted are these: read-out: I50.
For data set [3], the system named is Mus musculus. Nature of the data set: Toxicity in BDF1 mouse allografted with mouse L1210 cells at 100 mg/kg, ip administered on day 2 and 6. The data set is classed as organism-based. More on the design: dose 100 mg/kg, route intraperitoneal. As to conditions: in vivo. The method, boiled down: (§2)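 BDF1 mice implanted ip on day 0 with L1210 lymphoid leukemia cells. Compound given ip as a suspension in saline, saline with Tween 80, or Klucel (HPC), with injections every fourth day. Multiple dose levels 400, 200 and 100 mg/kg; three- or six-mouse groups. Toxicity scored as survivors per animals started, recorded on day 5.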

The test system of data set [4] is L1210. As to the kind of experiment: Antitumor activity against mouse L1210 cells allografted in BDF1 mouse assessed as increase in host survival time at 100 mg/kg, ip administered on day 2 and 6 relative to control. The data set is classed as functional. The conditions noted are these: route intraperitoneal. The method, boiled down:
(§3)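 BDF1 mice received ip L1210 lymphoid leukemia cells on day 0. Compounds were then given ip in saline, saline/Tween 80, or Klucel vehicle, repeated every fourth day at a fixed dose from the 400, 200, 100 mg/kg series. Assays used three or six mice, with vehicle-treated controls. T/C % is treated over control mean survival time, expressed as percent.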

The target in data set [5] is Lactoylglutathione lyase (Saccharomyces cerevisiae). As to the kind of experiment: Competitive inhibition of yeast glyoxalase-1 using methylglyoxal and glutathione as substrate by Lineweaver-Burk plot analysis.
Data set [6] deals with L1210. Nature of the data set: Antitumor activity against mouse L1210 cells allografted in BDF1 mouse assessed as increase in host survival time at 200 mg/kg, ip administered on day 2 and 6 relative to control. The data set is classed as functional. As to conditions: route intraperitoneal. In a few lines: as §3
Data set [7] has as its system Mus musculus. As to the kind of experiment: Toxicity in BDF1 mouse allografted with mouse L1210 cells at 200 mg/kg, ip administered on day 2 and 6. The data set is classed as organism-based. The arrangement: dose 200 mg/kg, route intraperitoneal. As to conditions: in vivo. The method, boiled down:
as §2

For data set [8], the system named is L1210. Nature of the data set: Antitumor activity against mouse L1210 cells allografted in BDF1 mouse assessed as increase in host survival days at 200 mg/kg, ip administered on day 2 and 6 relative to control. As to conditions: route intraperitoneal. Type of data set: functional. In a few lines:
as §1

Data set [9] deals with L1210. As to the kind of experiment: Antitumor activity against mouse L1210 cells allografted in BDF1 mouse assessed as increase in host survival time at 100 mg/kg, ip administered on day 1 relative to control. The conditions noted are these: route intraperitoneal. Type of data set: functional.
Data set [10] deals with Mus musculus. Nature of the data set: Toxicity in BDF1 mouse allografted with mouse L1210 cells at 100 mg/kg, ip administered on day 1. More on the design: dose 100 mg/kg, route intraperitoneal. Type of data set: organism-based. The conditions noted are these: in vivo. The method, boiled down: as §2
Data set [11] deals with L1210. As to the kind of experiment: Antitumor activity against mouse L1210 cells allografted in BDF1 mouse assessed as increase in host survival days at 100 mg/kg, ip administered on day 1 relative to control. The data set is classed as functional. As to conditions: route intraperitoneal.
For data set [12], the system named is L1210. Nature of the data set: Antitumor activity against mouse L1210 cells allografted in BDF1 mouse assessed as increase in host survival days at 200 mg/kg, ip administered on day 1, 5, and 9 relative to control. Type of data set: functional. The conditions noted are these: route intraperitoneal. In a few lines: as §1
Data set [13] concerns Mus musculus. As to the kind of experiment: Toxicity in BDF1 mouse allografted with mouse L1210 cells at 200 mg/kg, ip administered on day 1, 5, and 9. The data set is classed as organism-based. The arrangement: dose 200 mg/kg, route intraperitoneal. The conditions noted are these: in vivo. The method, boiled down: as §2
In data set [14] the test system is L1210. As to the kind of experiment: Antitumor activity against mouse L1210 cells allografted in BDF1 mouse assessed as increase in host survival time at 200 mg/kg, ip administered on day 1, 5, and 9 relative to control. As to conditions: route intraperitoneal. Type of data set: functional. The method, boiled down:
as §3

In data set [15] the test system is Mus musculus. As to the kind of experiment: Toxicity in BDF1 mouse allografted with mouse L1210 cells at 100 mg/kg, ip administered on day 1, 5, and 9. Type of data set: organism-based. As to conditions: in vivo. The arrangement: dose 100 mg/kg, route intraperitoneal. The method, boiled down: as §2
Data set [16] concerns L1210. As to the kind of experiment: Antitumor activity against mouse L1210 cells allografted in BDF1 mouse assessed as increase in host survival days at 100 mg/kg, ip administered on day 1, 5, and 9 relative to control. The conditions noted are these: route intraperitoneal. Type of data set: functional. In a few lines: as §1
Data set [17] deals with L1210. Nature of the data set: Antitumor activity against mouse L1210 cells allografted in BDF1 mouse assessed as increase in host survival time at 100 mg/kg, ip administered on day 1, 5, and 9 relative to control. The data set is classed as functional. The conditions noted are these: route intraperitoneal. The method, boiled down:
as §3

Data set [18] concerns Mus musculus. Nature of the data set: Toxicity in BDF1 mouse allografted with mouse L1210 cells at 400 mg/kg, ip administered on day 1. Type of data set: organism-based. More on the design: dose 400 mg/kg, route intraperitoneal. The conditions noted are these: in vivo. The method, boiled down:
as §2

The subject of data set [19] is L1210. Nature of the data set: Antitumor activity against mouse L1210 cells allografted in BDF1 mouse assessed as increase in host survival days at 400 mg/kg, ip administered on day 1 relative to control. Type of data set: functional. The conditions noted are these: route intraperitoneal.
Data set [20] has as its system L1210. Nature of the data set: Antitumor activity against mouse L1210 cells allografted in BDF1 mouse assessed as increase in host survival time at 400 mg/kg, ip administered on day 1 relative to control. Type of data set: functional. The conditions noted are these: route intraperitoneal.

As usually defined, the T/C is the result in the treated group divided by that in the control group, in per cent. One may read the Ki as the equilibrium dissociation constant of an inhibitor or competing ligand from its target. Low values mean tighter binding, high ones weaker binding.

As for `CCCCSC(=O)C(C)O` (stereo not given), in data set [1], the T/C was 99%. Further, the IC50 in data set [2] came to 16.5 mM. Moreover, the Activity result in data set [3] was “Toxic”. In addition, the Time in data set [4] was found to be 10 days. This molecule also yielded a Ki in data set [5] of 12.9 mM.

Take `CC(O)C(=O)SCc1ccccc1` (stereo not given): in data set [6], the Time is 10.3 days. Further, the Activity result in data set [7] is listed as “Toxic”. The T/C in data set [8] is recorded as 98%. In data set [2], the IC50 amounted to 7.1 mM. In addition, in data set [5], the Ki was found to be 5.5 mM.

On to `CCCCSC(=O)C(O)c1ccccc1` (stereo not given), for which the Time in data set [9] was found to be 9.8 days. The IC50 in data set [2] was found to be 37.8 mM. For the same molecule, the Activity result in data set [10] is “Toxic”. The T/C in [11] came to 105%. This molecule yielded a Ki in data set [5] of 29.6 mM.

As to `O=C(SCc1ccccc1)C(O)c1ccccc1` (stereo not given), the T/C in data set [12] came to 100%. For the same molecule, in [13], the Activity result is reported as “Toxic”. In addition, the IC50 in [2] amounted to 8.1 mM. The molecule further gave a Ki in data set [5] of 6.3 mM. Also, in [14], the Time was found to be 10.7 days.

As to `COC(=O)CSC(=O)C(O)c1ccccc1` (stereo not given), in [12], the T/C is reported as 103%. The Activity entry in data set [13] is recorded as “Toxic”. The IC50 in data set [2] was 10.5 mM. Also, the Ki in data set [5] was 8.2 mM. Besides, in [14], the Time turned out to be 10.5 days.

Turning to `CCCCOC(=O)CSC(=O)C(O)c1ccccc1` (stereo not given), the Activity result in data set [15] is reported as “Toxic”. The T/C in data set [16] came out at 105%. Moreover, in data set [2], the IC50 stood at 44.5 mM. For the same molecule, the Ki in data set [5] is 34.7 mM. Also, in [17], the Time turned out to be 10.2 days.

On to `COC(=O)CCSC(=O)C(O)c1ccccc1` (stereo not given), for which the Activity result in data set [18] was “Toxic”. The IC50 in data set [2] stood at 49.6 mM. The T/C in data set [19] was 105%. Moreover, the affinity in data set [5], expressed as Ki, was 38.6 mM. For the same molecule, the Time in [20] turned out to be 9.8 days.
